# The full list was thinned out, with hits kept by preference.
# INS promoter act: activators of insulin promoter-driven GFP, primary screen, imaging, TRM-6 cells, eGFP reporter, cell count | plate-scaled: unstimulated 0, stimulated control 100 | activation, % at 2 µM | 0.81% of 130,000 active;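 active = activation at 2 µM above a set limit, confirmed on inspection of the cell images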;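 also: share of cells whose green reporter signal exceeds an intensity cutoff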
#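 System: human fetal islet-derived TRM-6 cells with tamoxifen-inducible insulin promoter–eGFP reporter; input: seeding density of 1,000 cells per well; buffer or medium: Low-glucose (5.5 mM) medium with tamoxifen; incubation: compound exposure 48 h, 37 °C; measured by: high-content imaging of fixed cells with Hoechst nuclear stain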
# A number is an active result; 0 = inactive; + = active, no number.
SMILES,INS promoter act
COc1ccc(N2C(=O)CC(SCC(=O)O)C2=O)cc1 (configuration not stated),438
CCC1=NC(c2ccc(OC)c(OC)c2)N(O)C1(C)C (configuration not stated),0
O=C(/C=C/c1c(Cl)cccc1Cl)Nc1ccncc1,0
O=C(CSc1nnnn1C1CCCCC1)NCc1cccc(C(=O)O)c1,0
CN(C)S(=O)(=O)c1ccc(C(=O)Nc2ccc(CCC(=O)N3CCCC3)cc2)cc1,449
COc1ccc(CNC(=O)CSc2nc3[nH]ncc3c(=O)n2-c2ccccc2Br)cc1,0
O=S(=O)(Nc1cc(C(F)(F)F)ccc1N1CCOCC1)c1ccc2ccccc2c1,385.7
CN1CCN(C2=CC3=CC(=C(C#N)C#N)CCC3CC2)CC1 (configuration not stated),641
CC1(C)C2CCC1(CS(=O)(=O)Nc1ccc(S(=O)(=O)N3CCCC3)cc1)C(=O)C2 (configuration not stated),0
CCOc1ccccc1-n1c(SCC(N)=O)nc2ccccc2c1=O,0
Cc1ccc(-c2nc(C(=O)O)cs2)cc1,0
CC(=O)N(C)c1ccc(NC(=O)c2ccco2)cc1,0
C/C(=N/NC(=O)C1CCCCC1)c1ccc([N+](=O)[O-])cc1,0
COc1cc2[nH]c(=O)n(CCCCCC(=O)NCCc3c[nH]c4ccccc34)c(=O)c2cc1OC,0
C=CCn1c(SCN2C(=O)c3ccccc3C2=O)nc2ccc(Cl)cc2c1=O,0
N#CC(C#N)=C1C=C2C=C(N3CCCCCC3)CCC2CC1 (configuration not stated),223
CSc1nnc(-c2cnccn2)n1CCCN1CCCC1=O,0
COc1ccc(-c2[nH]nc3c2C(c2ccc(OC(=O)N4CCOCC4)cc2)C(C#N)=C(N)O3)cc1 (configuration not stated),0
Cc1cc(C)c(S(=O)(=O)/N=C2/C=C(Sc3ncn[nH]3)C(=O)c3ccccc32)cc1C,0
O=C(Nc1cccc2ccccc12)c1cn(-c2ccccc2)nc1-c1cccs1,0
S=c1[nH]nc(COc2ccc(Cl)cc2)n1C1CCCCC1,437
COCCNC(=O)COC(=O)/C=C/c1cnc2ccccc2n1,0
CC1CCN(S(=O)C23CC4CC(CC(C4)C2)C3)CC1 (configuration not stated),0
C=CCNC(=S)NNC(=O)C(CCCC)CC(C)(C)O (configuration not stated),0
O=C(c1ccco1)N1CCN(C(c2coc3ccc(Cl)cc3c2=O)c2nnnn2C2CCCC2)CC1 (configuration not stated),0
SMILES,INS promoter act
Cc1ccc2nc(Cl)c3nnnn3c2c1,0
Cc1ccc(NC(=O)c2ccc(-n3cccn3)c([N+](=O)[O-])c2)cc1C,218
O=c1[nH]c2cccnc2n1Cc1ccccc1,0
Cn1cc(Cl)c(C(=O)OCC(=O)Nc2nc(-c3ccc(Br)cc3)cs2)n1,0
Cc1n[nH]c(=S)n1/N=C/c1ccc(OCc2ccc(Cl)cc2)cc1,0
COc1ccc(Cc2nnc(SCC(=O)c3ccc(OC)cc3)o2)cc1,0
O=C(CSc1nc2ccccc2c(=O)n1CC1CCCO1)NCc1ccc2c(c1)OCO2 (configuration not stated),0
Cc1ccnc(SCC(=O)N2CCc3ccccc3C2)n1,0
O=S(=O)(Nc1cc(Sc2cccc3cccnc23)c(O)c2ccccc12)c1ccccc1,0
Cc1ccc(OCc2ccc(C(=O)Nc3nc4ccccc4n3C)o2)c([N+](=O)[O-])c1,0
COc1cc2c(cc1OC)C(CC#N)=NC(C)(C)C2,0
O=C(NC(=S)Nc1nc2ccccc2s1)c1cccs1,0
COc1cccc(NCc2cc(=O)oc3cc(-c4ccccc4)c(O)cc23)c1,0
Cc1cccc(-n2c(SCc3ccc([N+](=O)[O-])cc3)nnc2-c2c[nH]c3ccccc23)c1,0
O=C(O)CCCN1C(=O)c2ccc(C(=O)c3cccc([N+](=O)[O-])c3)cc2C1=O,0
CC1CC(C)CN(CCOc2ccccc2-c2ccccc2)C1 (configuration not stated),464
CC(C)N(Cc1nc(-c2ccccc2)no1)C(=O)CN(C)S(=O)(=O)c1ccccc1,0
CC1(C)NC(=O)N(CC(O)COc2ccccc2-c2ccccc2)C1=O (configuration not stated),0
Cc1ccc(C)c2[nH]c(=O)c(CN(CCN3CCCC3)C(=O)Nc3cccc(Cl)c3)cc12,0
Cc1cc(N2CCN(S(=O)(=O)c3ccc(Cl)cc3)CC2)c2ccccc2n1,100.0
CCOC(=O)CC(C#N)c1c[nH]c2ccccc12 (configuration not stated),0
Cn1cnnc1SCc1ccc(C(=O)n2ncc(C#N)c2N)cc1,0
COc1ccc(CNC(=O)C(c2ccc(C)cc2)N(Cc2cccs2)C(=O)c2ccc3c(c2)OCCO3)cc1 (configuration not stated),0
O=C(CSc1ncn[nH]1)NC1CCCc2ccccc21 (configuration not stated),0
C/C(Cc1ccccc1)=N\NC(=O)CNC(=O)c1ccc(C(C)(C)C)cc1,0
CCOC(=O)CCSc1nc(C)cc(C(F)(F)F)c1C#N,0
CCCN1C(=O)/C(=C/c2ccc(N3CCCC3)c(C)c2)NC1=S,92.0
Cc1ccc(NC(=O)C2CCCN2S(=O)(=O)c2ccc(F)cc2)c(C)c1 (configuration not stated),0

# From PubChem BioAssay
